Reference: ChEMBL document CHEMBL2311526, “Phthalazinone inhibitors of inosine-5'-monophosphate dehydrogenase from Cryptosporidium parvum” (Bioorg Med Chem Lett, 2013)
pEC50, pIC50: −log10 of the molar value. Activity calls are given as the source filed them. No cut-off for these calls is given here.

What was measured:
[1] = target: T1, Inosine-5'-monophosphate dehydrogenase (Cryptosporidium parvum, UniProt Q8T6T2); assay: Inhibition of recombinant Cryptosporidium parvum IMPDH assessed as production of NADH by fluorescence assay in presence of 0.05% BSA
T1 sequence (Q8T6T2 whole entry): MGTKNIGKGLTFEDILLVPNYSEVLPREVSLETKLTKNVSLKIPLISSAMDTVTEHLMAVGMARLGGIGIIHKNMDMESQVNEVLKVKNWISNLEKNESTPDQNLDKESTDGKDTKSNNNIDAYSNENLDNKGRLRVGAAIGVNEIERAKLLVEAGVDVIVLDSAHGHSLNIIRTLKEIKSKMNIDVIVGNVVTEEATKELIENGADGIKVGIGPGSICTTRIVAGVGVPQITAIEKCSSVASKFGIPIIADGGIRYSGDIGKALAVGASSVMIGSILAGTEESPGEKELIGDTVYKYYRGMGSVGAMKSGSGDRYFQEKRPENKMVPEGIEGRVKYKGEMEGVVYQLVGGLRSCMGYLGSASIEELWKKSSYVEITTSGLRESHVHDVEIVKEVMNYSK
How it was run: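 Enzyme inhibition was measured with 0.05% fatty acid free BSA added, to assess non-specific binding.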

[2] = target: T1, Inosine-5'-monophosphate dehydrogenase; assay: Inhibition of recombinant Cryptosporidium parvum IMPDH assessed as production of NADH by fluorescence assay
[3] = target: T2, Inosine-5'-monophosphate dehydrogenase (Cryptosporidium parvum) (UniProt Q8T6T2); assay: Mixed type inhibition of recombinant Cryptosporidium parvum IMPDH with respect to NAD+
T2 sequence (whole entry): T1 sequence (Q8T6T2 whole entry)

[4] = test system: Toxoplasma gondii; assay: Antiparasitic activity against Cryptosporidium parvum IMPDH expressing Toxoplasma gondii assessed as growth inhibition; format: functional, organism-based
[5] = test system: Toxoplasma gondii; assay: Antiparasitic activity against wild type Toxoplasma gondii assessed as growth inhibition; format: functional, organism-based
[6] = test system: Toxoplasma gondii; assay: Selectivity ratio for EC50 for wild type Toxoplasma gondii to EC50 for Cryptosporidium parvum IMPDH expressing Toxoplasma gondii; format: functional
[7] = target: T2, Inosine-5'-monophosphate dehydrogenase (Cryptosporidium parvum); assay: Pure noncompetitive inhibition of recombinant Cryptosporidium parvum IMPDH with respect to NAD+
[8] = test system: Liver; assay: Half life in mouse liver microsomes; format: ADME, Microsome
[9] = test system: Cryptosporidium parvum; assay: Antiparasitic activity against Cryptosporidium parvum infected in IL12 knockout mouse model at 250 mg/kg, po for 7 days; format: functional, organism-based; set-up: dose 250 mg/kg
How it was run: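 IL12 knockout mice were inoculated with 1,000 oocysts and, from 4 h post-infection, dosed by gavage once daily for 7 days at 250 mg/kg in 10% DMSO/corn oil. Controls were vehicle and paromomycin 2000 mg/kg. Oocysts from feces (days 0, 4, 7) were purified on sucrose gradients, stained 20 min with FITC-labelled OW50 antibody, and counted by flow cytometry, with ANOVA.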

Row | pIC50 [2] | SMILES | pIC50 [1] | other results
1 | < 5.30 | Cn1nc(CC(=O)NN)c2ccccc2c1=O |  | 
2 | < 5.30 | Cn1nc(CC(=O)Nc2ccc(Br)cc2Br)c2ccccc2c1=O |  | 
3 | 6.40 | Cc1cc(NC(=O)Cc2nn(C)c(=O)c3ccccc23)ccc1C#N | 6.34 | 
4 | < 5.30 | COc1cccc(NC(=O)Cc2nn(C)c(=O)c3ccccc23)c1 |  | 
5 | 6.89 | Cn1nc(CC(=O)Nc2ccc(Br)cc2)c2ccccc2c1=O | 6.89 | 
6 | 7.20 | Cn1nc(CC(=O)Nc2ccc3ccccc3c2)c2ccccc2c1=O | 6.85 | 
7 | < 5.30 | CC(C)c1ccc(NC(=O)Cc2nn(C)c(=O)c3ccccc23)cc1 |  | 
8 | 7.26 | Cn1nc(CC(=O)Nc2ccc(Cl)c(Cl)c2)c2ccccc2c1=O | 7.02 | 
9 | < 5.30 | COc1ccc(NC(=O)Cc2nn(C)c(=O)c3ccccc23)cc1C(F)(F)F |  | 
10 | < 5.30 | Cn1nc(CC(=O)Nc2ccc3ocnc3c2)c2ccccc2c1=O |  | 
11 | < 5.30 | Cn1nc(CC(=O)Nc2ccc(C(F)(F)F)cc2)c2ccccc2c1=O |  | 
12 | 6.64 | Cn1nc(CC(=O)Nc2ccc(Cl)cc2)c2ccccc2c1=O | 6.55 | 
13 | < 5.30 | Cn1nc(CC(=O)Nc2cc(Cl)c(Cl)c(Cl)c2)c2ccccc2c1=O |  | 
14 | < 5.30 | Cn1nc(CC(=O)Nc2cc(F)c(F)c(F)c2)c2ccccc2c1=O |  | 
15 | < 5.30 | Cn1nc(CC(=O)Nc2ccc(Br)cc2C(F)(F)F)c2ccccc2c1=O |  | 
16 | < 5.30 | Cn1nc(CC(=O)Nc2ccc(OC(F)(F)F)cc2)c2ccccc2c1=O |  | 
17 | < 5.30 | Cn1nc(CC(=O)NC(C)(C)C)c2ccccc2c1=O |  | 
18 | < 5.30 | COc1ccccc1NC(=O)Cc1nn(C)c(=O)c2ccccc12 |  | 
19 | 7.10 | Cc1cc(NC(=O)Cc2nn(C)c(=O)c3ccccc23)ccc1Cl | 7.02 | 
20 | < 5.60 | Cn1nc(CC(=O)Nc2ccc(C#N)c(C#N)c2)c2ccccc2c1=O | < 5.60 | 
21 | < 5.30 | Cn1nc(CC(=O)Nc2ccc(F)cc2)c2ccccc2c1=O |  | 
22 | 6.70 | Cn1nc(CC(=O)Nc2ccc(Cl)c(F)c2)c2ccccc2c1=O | 6.62 | 

Continued, molecule first:

Row | SMILES | pIC50 [2] | pIC50 [1] | other results
23 | COc1ccc(NC(=O)Cc2nn(C)c(=O)c3ccccc23)cc1 | 6.00 | 6.03 | Kii [3]: 7 µM; Kis [3]: 1.8 µM
24 | COc1cc(NC(=O)Cc2nn(C)c(=O)c3ccccc23)ccc1Cl | 7.48 | 7.40 | 
25 | COc1ccc(CNC(=O)Cc2nn(C)c(=O)c3ccccc23)cc1 | < 5.30 |  | 
26 | O=C(Cc1n[nH]c(=O)c2ccccc12)Nc1ccc(Cl)c(C(F)(F)F)c1 | 7.40 | 7.21 | 
27 | Cn1nc(CC(=O)Nc2ccc(N)c(C(F)(F)F)c2)c2ccccc2c1=O | < 5.30 |  | 
28 | Cn1nc(CC(=O)Nc2ccc(Br)c(C(F)(F)F)c2)c2ccccc2c1=O | 7.62 | 7.32 | pEC50 [4]: 6.52; pEC50 [5]: 5.40; Ratio EC50 [6]: 14
29 | Cn1nc(CC(=O)Nc2ccc(S(C)(=O)=O)cc2)c2ccccc2c1=O | < 5.30 |  | 
30 | Cc1cc2cc(NC(=O)Cc3nn(C)c(=O)c4ccccc34)ccc2o1 | 7.19 | 7.14 | 
31 | Cn1nc(CC(=O)Nc2ccc(C#N)c(Cl)c2)c2ccccc2c1=O | 6.54 | 6.33 | 
32 | Cn1nc(CC(=O)Nc2ccc(C#N)c(C(F)(F)F)c2)c2ccccc2c1=O | 7.27 | 7.28 | 
33 | Cn1nc(CC(=O)Nc2cccc(C(F)(F)F)c2)c2ccccc2c1=O | < 5.30 |  | 
34 | Cn1nc(CC(=O)Nc2ccc(Br)c(Cl)c2)c2ccccc2c1=O | 7.52 | 7.12 | 
35 | CCOc1ccc(NC(=O)Cc2nn(C)c(=O)c3ccccc23)cc1 | < 5.30 |  | 
36 | Cn1nc(CC(=O)Nc2ccc(Cl)c(C(F)(F)F)c2)c2ccccc2c1=O | 7.89 | 7.60 | Kii [7]: 3.4 nM; Kis [7]: 3.4 nM; pEC50 [4]: 6.40; pEC50 [5]: 4.64; Ratio EC50 [6]: 60; t1/2 [8]: 1.32 h; Activity [9]: inactive
37 | Cn1nc(CC(=O)Nc2ccc3oc4ccccc4c3c2)c2ccccc2c1=O |  | 7.52 | pEC50 [4]: 6.40; pEC50 [5]: 5.52; Ratio EC50 [6]: 7
38 | Cc1ccc(NC(=O)Cc2nn(C)c(=O)c3ccccc23)cc1 | < 5.30 |  | 
39 | CCn1c2ccccc2c2cc(NC(=O)Cc3nn(C)c(=O)c4ccccc34)ccc21 | < 5.30 |  | 
40 | Cn1nc(CC(=O)Nc2ccc(C#N)cc2)c2ccccc2c1=O | 6.02 | 6.03 | 
41 | Cn1nc(CC(=O)Nc2ccc(F)c(C(F)(F)F)c2)c2ccccc2c1=O | 6.82 | 6.82 | 
42 | Cn1nc(CC(=O)Nc2ccc3oc4c(c3c2)CCCC4)c2ccccc2c1=O | 7.70 | 6.82 | pEC50 [4]: 6.30; pEC50 [5]: 6.00; Ratio EC50 [6]: 2
43 | Cn1nc(CC(=O)Nc2ccc3[nH]c4ccccc4c3c2)c2ccccc2c1=O | < 5.30 |  | 
44 | Cn1nc(CC(=O)Nc2ccc(Cl)cc2C(F)(F)F)c2ccccc2c1=O | < 5.30 |  | 
45 | Cn1nc(CC(=O)Nc2ccc3occc3c2)c2ccccc2c1=O | 7.03 | 7.07 | 
46 | O=C(Cc1n[nH]c(=O)c2ccccc12)Nc1ccc(Br)c(C(F)(F)F)c1 | 7.49 | 6.89 | 
47 | Cn1nc(CC(=O)Nc2ccc(Br)cc2F)c2ccccc2c1=O | 5.96 | 5.77 | 
48 | Cc1cc(NC(=O)Cc2nn(C)c(=O)c3ccccc23)ccc1Br | 7.15 | 6.85 | 
49 | Cn1nc(CC(=O)Nc2ccc(Cl)cc2Cl)c2ccccc2c1=O | < 5.30 |  | 
50 | Cn1nc(CC(=O)Nc2cc(Cl)cc(Cl)c2)c2ccccc2c1=O | < 5.30 |  | 
51 | Cn1nc(CC(=O)Nc2ccc3c(c2)oc2ccccc23)c2ccccc2c1=O | < 5.30 |  | 
52 | Cn1nc(CC(=O)Nc2cccc(Cl)c2)c2ccccc2c1=O | < 5.30 |  | 
